# Experimental data published in paper PMC8733272 (iScience, 2021).
# Changes are numbered by the printed parent chain. Entries after “also recorded” stand apart in the source; their conditions may differ.
# Experiments:
# WT-Parkin = target: T1, WT-Parkin (Homo sapiens, UniProt O60260); assay: Parkin autoubiquitination by Western blot; type: biochemical; conditions: 5 min reaction at 37°C
# T1 sequence (O60260 1-465): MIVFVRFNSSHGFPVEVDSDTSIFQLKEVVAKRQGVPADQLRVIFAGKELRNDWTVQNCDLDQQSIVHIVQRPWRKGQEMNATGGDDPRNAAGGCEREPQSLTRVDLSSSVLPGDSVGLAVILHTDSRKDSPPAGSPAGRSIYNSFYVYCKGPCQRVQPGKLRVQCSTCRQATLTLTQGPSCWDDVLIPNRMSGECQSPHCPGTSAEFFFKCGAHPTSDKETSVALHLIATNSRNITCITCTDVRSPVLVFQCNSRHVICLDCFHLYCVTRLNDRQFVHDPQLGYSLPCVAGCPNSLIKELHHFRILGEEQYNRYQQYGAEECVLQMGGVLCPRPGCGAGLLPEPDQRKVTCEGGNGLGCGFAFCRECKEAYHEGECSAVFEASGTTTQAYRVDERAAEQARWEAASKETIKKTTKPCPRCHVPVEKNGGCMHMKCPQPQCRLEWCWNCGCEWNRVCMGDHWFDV
# Summary of the method: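 Untagged WT-Parkin was pre-incubated 30 min at 37°C with E1, E2 and test compound; the 2X mix held 40 nM E1, 800 nM E2 and 100 nM Parkin. Then 2X substrate mix was added (760 nM fluorescein-Ub, 50 μM ubiquitin, 10 μM pUb, 2 mM ATP) in HEPES pH 7.4 buffer with 1% DMSO, in 40 μL. Stopped after 5 min with SDS sample buffer; polyubiquitin smears were read by Western blot.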
# [1] = target: T2, WT-Parkin (substrate His-Miro1 186-591) (Homo sapiens, UniProt O60260); assay: Miro1 ubiquitination assay by Western blot; type: biochemical; conditions: His-Miro1 (186-591) substrate
# T2 sequence (O60260 1-465): T1 sequence (O60260 1-465)
# Summary of the method: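 Run as the TR-FRET reaction with untagged WT-Parkin. Test compound was pre-incubated 30 min with E1, E2, Parkin and His-Miro1 186-591 (250 nM final); the 2X mix held 40 nM E1, 800 nM E2 and 100 nM Parkin. After 20 min the reaction was stopped in SDS sample buffer, then run on 4–12% bis-tris SDS-PAGE, PVDF transfer and IR-dye secondary imaging.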
# [2] = target: Human MDR1 efflux transporter (MDCK-MDR1 cells) (Homo sapiens, UniProt P08183); assay: MDCK-MDR1 bidirectional permeability / efflux; type: in vitro ADME; conditions: average of inward and outward permeability
# Human MDR1 efflux transporter (MDCK-MDR1 cells), sequence (P08183 whole entry): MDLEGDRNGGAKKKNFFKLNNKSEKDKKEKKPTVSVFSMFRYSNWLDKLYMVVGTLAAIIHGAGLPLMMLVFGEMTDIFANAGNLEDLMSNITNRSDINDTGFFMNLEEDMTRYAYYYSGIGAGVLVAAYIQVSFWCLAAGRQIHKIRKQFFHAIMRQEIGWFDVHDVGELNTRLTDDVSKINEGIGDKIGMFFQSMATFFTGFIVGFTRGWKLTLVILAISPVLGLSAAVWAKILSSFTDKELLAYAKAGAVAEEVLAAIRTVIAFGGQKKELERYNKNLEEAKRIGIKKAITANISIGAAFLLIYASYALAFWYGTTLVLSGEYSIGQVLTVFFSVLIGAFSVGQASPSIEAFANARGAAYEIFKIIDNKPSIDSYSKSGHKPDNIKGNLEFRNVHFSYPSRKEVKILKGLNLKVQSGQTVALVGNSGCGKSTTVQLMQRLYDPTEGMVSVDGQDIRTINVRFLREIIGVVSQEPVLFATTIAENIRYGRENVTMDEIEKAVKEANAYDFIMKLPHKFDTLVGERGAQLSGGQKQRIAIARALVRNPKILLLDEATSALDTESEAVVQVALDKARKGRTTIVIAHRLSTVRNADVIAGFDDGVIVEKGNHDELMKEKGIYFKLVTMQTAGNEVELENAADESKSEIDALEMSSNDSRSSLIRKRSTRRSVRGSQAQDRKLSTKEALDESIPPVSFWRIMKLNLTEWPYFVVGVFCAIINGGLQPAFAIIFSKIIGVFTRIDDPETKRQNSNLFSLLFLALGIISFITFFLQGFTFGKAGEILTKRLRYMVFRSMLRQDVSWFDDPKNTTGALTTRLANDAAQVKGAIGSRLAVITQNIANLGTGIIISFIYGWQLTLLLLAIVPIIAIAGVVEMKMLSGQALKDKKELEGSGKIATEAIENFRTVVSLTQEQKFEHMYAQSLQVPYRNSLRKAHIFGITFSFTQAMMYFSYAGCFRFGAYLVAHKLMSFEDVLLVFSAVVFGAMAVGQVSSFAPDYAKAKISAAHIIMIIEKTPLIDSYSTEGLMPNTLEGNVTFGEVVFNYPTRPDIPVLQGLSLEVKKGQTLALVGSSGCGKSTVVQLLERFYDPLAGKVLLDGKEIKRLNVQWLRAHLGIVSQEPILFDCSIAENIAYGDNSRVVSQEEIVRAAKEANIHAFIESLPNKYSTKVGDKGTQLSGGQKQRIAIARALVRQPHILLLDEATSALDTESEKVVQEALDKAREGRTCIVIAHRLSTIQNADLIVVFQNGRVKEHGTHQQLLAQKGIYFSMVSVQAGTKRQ
# Summary of the method: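 MDCK-MDR1 cells were seeded at 0.28×10^6 cells/mL on the apical side of transwell inserts and grown 7 days, with two media changes. Monolayers were rinsed in HBSS/1% HEPES pH 7.4. 1 μM test compound was added to the donor side (A>B and B>A); receivers held buffer with 1% BSA. Plates were shaken 2 h at 37°C. Donor was sampled at 0 and 120 min, receiver at 2 h, and quenched with acetonitrile plus internal standard for LC-MS/MS. Post-assay TEER had to exceed 430 ohm∗cm2. Papp = (dQ/dt)(1/C0)(1/A); ER = Papp B>A / Papp A>B.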
# pParkin = target: T3, pParkin (Homo sapiens, UniProt O60260); assay: TR-FRET autoubiquitination assay with phospho-Parkin without pUb; type: biochemical; conditions: TR-FRET ratio, no pUb
# T3 sequence (O60260 1-465): T1 sequence (O60260 1-465)
# [3] = target: T4, N-terminally tagged W403A-Parkin (Homo sapiens, UniProt O60260, W403A); assay: In vitro ubiquitin vinyl sulfone; type: biochemical; conditions: 3 μM pUb, 1 h
# T4 sequence (O60260 1-465 W403A): T1 sequence (O60260 1-465) with W403A
# Summary of the method: (§1)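 Tagged Parkin (WT or W403A), 2 μM, incubated with 10 μM Ub-VS and 3 μM pUb. Test compound at 0, 0.09, 0.27, 0.8, 2.5, 7.4, 22.2, 66.7 and 200 μM. Buffer: 50 mM HEPES, 150 mM NaCl, 1 mM TCEP, pH 8.0. Final DMSO 2% (v/v).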
# [4] = target: T5, N-terminally tagged WT-Parkin (Homo sapiens, UniProt O60260); assay: In vitro ubiquitin vinyl sulfone; type: biochemical; conditions: 3 μM pUb, 2 h
# T5 sequence (O60260 1-465): T1 sequence (O60260 1-465)
# Summary of the method: as §1
# [5] = test system: SH-SY5Y cells expressing the MitoQC construct; assay: MitoQC mitophagy assay; type: cell-based; conditions: 1 h pre-incubation, Antimycin + Oligomycin
# Summary of the method: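 SH-SY5Y cells carrying MitoQC were seeded at 1.6×10^4 cells/well on attachment factor and recovered 72 h. Cells were pre-treated 1 h with test compound, then given 5 μM Antimycin + 10 μM Oligomycin or DMSO for 8 h unless stated otherwise. Fixed in 2% PFA on ice 30 min, DAPI-stained, and imaged at 64x (25 fields, 4 replicate wells). mCherry puncta (mitolysosomes) were counted.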
# [6] = target: T6, N-terminally tagged C431S-Parkin (Homo sapiens, UniProt O60260, C431S); assay: In vitro ubiquitin vinyl sulfone; type: biochemical; conditions: 200 μM compound, range of pUb concentrations
# T6 sequence (O60260 1-465 C431S): T1 sequence (O60260 1-465) with C431S
# [7] = test system: GFP-Parkin expressing HeLa cells; assay: Parkin translocation assay; type: cell-based
# Summary of the method: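 HeLa cells stably expressing GFP-Parkin (lentiviral, blasticidin-selected, FACS-sorted for matched GFP) were seeded at 1.6×10^4 cells/well and recovered 24 h. Nuclei were Hoechst-stained 30 min. Cells were pre-treated 1 h with test compound, then given 20 μM CCCP. Live imaging every 10 min for 3 h at 20x, 37°C, 5% CO2, with 9 fields in each of 4 replicate wells.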
smiles,measurement,setting,value
"CO[C@H](C(=O)N1Cc2c(-c3ccc(C(=O)N4CCCc5ccccc54)cc3)cnn2C[C@H]1C(C)C)c1cnn(C)c1 (single isomer, unassigned) [BIO-2007817]",Parkin autoubiquitination by Western blot,WT-Parkin,stimulated Parkin autoubiquitination as measured by Western blots in a concentration-dependent manner
same,Miro1 ubiquitination by Western blot,[1],able to induce the appearance of monoubiquitinated forms of Miro1
same,MDR1-MDCK avg (average of Papp AB/BA),[2],19.8 ×10⁻⁶ cm/s
same,activation of phospho-Parkin in the absence of pUb,pParkin,can act as an agonist for activated phospho-Parkin even in the absence of pUb
same,Ub-VS charging of W403A-Parkin,[3],further stimulated exposure of the active-site C431
same,Ub-VS charging of WT-Parkin,"[4]; no E1, E2 or ATP",induced the appearance of slower-migrating Parkin species in a concentration-dependent manner
same,concentration above which maximal efficacy is approached in Ub-VS charging,[4]; WT-Parkin,above 20 μM
same,"effect on mitophagy, MitoQC",[5],nor promote mitophagy in MitoQC SH-SY5Y cell lines
same,Ub-VS charging of C431S-Parkin,[6],not responsive; also recorded: no activity
same,effect on Parkin translocation rate in the presence of valspodar,[7]; HeLa cells with and without valspodar (MDR1 inhibitor),No change in Parkin translocation rate
same,effect on rate of Parkin translocation to mitochondria,"[7]; eGFP-WT-Parkin HeLa, 1 h pretreatment, then CCCP",did not significantly change the rate of translocation of Parkin; also recorded: not able to promote Parkin translocation to depolarized mitochondria in HeLa cells
